From paper PMC5590101 (Journal of medicinal chemistry, 2016)
“Also recorded” adds a separate entry of the source. Read-outs that look alike come from different tables or passages of the source.

Legend:
HeLa WTβIII [1] = assay: SRB antiproliferative assay, βIII-tubulin expressing HeLa WTβIII; format: cell-based; details: Homo sapiens, read-out: IC50 ± SD HeLa WTβIII
HeLa [2] = assay: SRB antiproliferative assay, HeLa; format: cell-based
[3] = test system: microtubules in A-10 cells; assay: Microtubule depolymerization in A-10 cells; format: cell-based, rat; details: for fold lower microtubule depolymerizing potency than 3: relative to compound 3; for fold more potent than (±)-1·HCl, microtubule depolymerizing effects: relative to lead (±)-1·HCl; for microtubule depolymerization activity: tested up to 10 µM
MDA-MB-435 cells [4] = assay: SRB antiproliferative assay, MDA-MB-435; format: cell-based; details: for IC50: Homo sapiens, MDA-MB-435, read-out: IC50 ± SD MDA-MB-435; for fold lower antiproliferative potency than 3: MDA-MB-435, relative to compound 3; for fold more potent than (±)-1·HCl, antiproliferative activity (MDA-MB-435): relative to lead (±)-1·HCl
IGROVI [5] = assay: NCI panel growth inhibition, IGROVI; format: cell-based
HeLa cells = assay: Cell cycle distribution by flow cytometry; format: cell-based; details: 18 h, five-times the IC50
NCI 60-cell line panel = assay: NCI cancer cell line panel; format: cell-based
SK-OV-3 [6] = assay: SRB antiproliferative assay, SK-OV-3; format: cell-based; details: SK-OV-3 and SK-OV-3 MDR1-M6/6 cell lines
MDA-MB-435 xenografts = assay: MDA-MB-435 flank xenograft model; format: in vivo, nude mice; details: ip, 60 mg/kg days 0 and 2, 50 mg/kg day 8; vs untreated control
Procedure, shortened: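 Nude mice bilaterally implanted sc in the flank with MDA-MB-435 tumour fragments; dosing began once tumours reached ~200 mm3. Test compound was given ip in PBS containing <5% (v/v) 50:50 Cremophor/DMSO. […] Tumour volumes and body weights were recorded 2–3 times weekly. Final volumes were compared with untreated controls by one-way ANOVA with Dunnett's test.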

SF-268 = details: NCI panel, CNS cancer; cited from earlier work
MOLT-4 = details: NCI panel, leukemia; cited from earlier work
MDA-MB-435 = details: NCI panel, melanoma; cited from earlier work
SF-539 = details: NCI panel, CNS cancer; cited from earlier work
SNB-19 = details: NCI panel, CNS cancer; cited from earlier work
HS 578T = details: NCI panel, breast cancer; cited from earlier work
CCRF-CEM = details: NCI panel, leukemia; cited from earlier work
OVCAR-3 = details: NCI panel, ovarian cancer; cited from earlier work
RXF 393 = details: NCI panel, renal cancer; cited from earlier work
IGROVI [7] = details: NCI panel, ovarian cancer; cited from earlier work
HL-60(TB) = details: NCI panel, leukemia; cited from earlier work
SK-OV-3 [8] = details: read-out: IC50 ± SD SK-OV-3; parental line; results previously published; cited from earlier work
A549/ATCC = details: NCI panel, NSCLC; cited from earlier work
DU-145 = details: NCI panel, prostate cancer; cited from earlier work
HCT-116 = details: NCI panel, colon cancer; cited from earlier work
SNB-75 = details: NCI panel, CNS cancer; cited from earlier work
UO-31 = details: NCI panel, renal cancer; cited from earlier work
[9] = test system: microtubules in A-10 cells; details: read-out: EC50 for microtubule depolymerization in A-10 cells; results previously published; cited from earlier work
HOP-92 = details: NCI panel, NSCLC; cited from earlier work
U251 = details: NCI panel, CNS cancer; cited from earlier work
SK-MEL-28 = details: NCI panel, melanoma; cited from earlier work
HCC-2998 = details: NCI panel, colon cancer; cited from earlier work
HT29 = details: NCI panel, colon cancer; cited from earlier work
PC-3 = details: NCI panel, prostate cancer; cited from earlier work
OVCAR-4 = details: NCI panel, ovarian cancer; cited from earlier work
MDA-MB-468 = details: NCI panel, breast cancer; cited from earlier work
RPMI-8226 = details: NCI panel, leukemia; cited from earlier work
KM12 = details: NCI panel, colon cancer; cited from earlier work
M14 = details: NCI panel, melanoma; cited from earlier work
HeLa [10] = details: read-out: IC50 ± SD HeLa; parental line; results previously published; cited from earlier work
SF-295 = details: NCI panel, CNS cancer; cited from earlier work
SK-MEL-5 = details: NCI panel, melanoma; cited from earlier work
SR = details: NCI panel, leukemia; cited from earlier work
COLO 205 = details: NCI panel, colon cancer; cited from earlier work
EKVX = details: NCI panel, NSCLC; cited from earlier work
SN12C = details: NCI panel, renal cancer; cited from earlier work
SK-OV-3 [11] = details: NCI panel, ovarian cancer; cited from earlier work
TK10 = details: NCI panel, renal cancer; cited from earlier work
MCF7 = details: NCI panel, breast cancer; cited from earlier work
HeLa WTβIII [12] = details: IC50 HeLa WTβIII / IC50 HeLa; results previously published; cited from earlier work
MDA-MB-435 cells [13] = details: read-out: IC50 ± SD MDA-MB-435; results previously published; cited from earlier work
NCI/ADR-RES = details: NCI panel, ovarian cancer; cited from earlier work
SK-OV-3 MDR1-M6/6 = details: IC50 MDR1-M6/6 / IC50 SK-OV-3; results previously published; cited from earlier work
HOP-62 = details: NCI panel, NSCLC; cited from earlier work
MDA-MB-231/ATCC = details: NCI panel, breast cancer; cited from earlier work
NCI-H23 = details: NCI panel, NSCLC; cited from earlier work
LOX IMVI = details: NCI panel, melanoma; cited from earlier work
NCI-H226 = details: NCI panel, NSCLC; cited from earlier work
OVCAR-5 = details: NCI panel, ovarian cancer; cited from earlier work
ACHN = details: NCI panel, renal cancer; cited from earlier work
NCI-H522 = details: NCI panel, NSCLC; cited from earlier work
K-562 = details: NCI panel, leukemia; cited from earlier work
OVCAR-8 = details: NCI panel, ovarian cancer; cited from earlier work
786–0 = details: NCI panel, renal cancer; cited from earlier work
HCT-15 = details: NCI panel, colon cancer; cited from earlier work
A498 = details: NCI panel, renal cancer; cited from earlier work
NCI-H460 = details: NCI panel, NSCLC; cited from earlier work
BT-549 = details: NCI panel, breast cancer; cited from earlier work
NCI-H322M = details: NCI panel, NSCLC; cited from earlier work
Bovine brain tubulin = Bovine brain tubulin (Bos taurus, UniProt P81947+Q6B856); assay: Inhibition of tubulin assembly; format: biochemical; details: for fold more potent than (±)-1·HCl, tubulin assembly: relative to lead (±)-1·HCl
Sequence of Bovine brain tubulin (Q6B856 whole entry): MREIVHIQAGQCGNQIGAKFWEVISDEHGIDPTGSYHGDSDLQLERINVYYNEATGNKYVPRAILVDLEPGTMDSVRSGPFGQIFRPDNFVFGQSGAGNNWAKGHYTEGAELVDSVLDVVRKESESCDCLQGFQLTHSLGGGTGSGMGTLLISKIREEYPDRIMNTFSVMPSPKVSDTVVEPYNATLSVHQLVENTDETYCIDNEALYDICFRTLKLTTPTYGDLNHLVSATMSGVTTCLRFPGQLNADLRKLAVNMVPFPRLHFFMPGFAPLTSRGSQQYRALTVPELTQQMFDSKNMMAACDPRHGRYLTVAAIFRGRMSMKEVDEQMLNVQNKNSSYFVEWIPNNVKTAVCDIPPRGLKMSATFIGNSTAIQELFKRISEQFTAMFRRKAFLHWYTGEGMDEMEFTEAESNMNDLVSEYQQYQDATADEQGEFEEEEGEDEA
Sequence of Bovine brain tubulin (P81947 whole entry): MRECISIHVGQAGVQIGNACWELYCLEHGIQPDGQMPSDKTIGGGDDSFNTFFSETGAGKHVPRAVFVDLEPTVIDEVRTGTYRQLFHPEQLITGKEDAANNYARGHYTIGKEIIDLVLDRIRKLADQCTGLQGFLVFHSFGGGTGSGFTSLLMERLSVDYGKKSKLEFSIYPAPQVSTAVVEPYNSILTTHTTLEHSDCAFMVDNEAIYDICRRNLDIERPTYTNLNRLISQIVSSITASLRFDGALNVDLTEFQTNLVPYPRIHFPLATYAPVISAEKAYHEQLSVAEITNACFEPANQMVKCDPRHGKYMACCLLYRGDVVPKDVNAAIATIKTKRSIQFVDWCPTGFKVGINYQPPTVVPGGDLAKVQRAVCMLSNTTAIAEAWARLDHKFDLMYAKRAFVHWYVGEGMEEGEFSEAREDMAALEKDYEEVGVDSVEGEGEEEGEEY

## CC(=O)O[C@H]1C(=O)[C@@]2(C)[C@H]([C@H](OC(=O)c3ccccc3)[C@]3(O)C[C@H](OC(=O)[C@H](O)[C@@H](NC(=O)c4ccccc4)c4ccccc4)C(C)=C1C3(C)C)[C@]1(OC(C)=O)CO[C@@H]1C[C@@H]2O [paclitaxel]
HeLa WTβIII [1]
  IC50: 0.024 ± 0.003 µM
HeLa [2]; Homo sapiens, HeLa, read-out: IC50 ± SD HeLa
  IC50: 0.0028 ± 0.00036 µM

## CCc1ccc(N(C)c2ncnc3occ(C)c23)cc1 [Compound 8, N-Methyl-N-(4-ethylphenyl)-5-methylfuro[2,3-d]pyrimidin-4-amine]
[3]
  fold lower microtubule depolymerizing potency than 3: 30 fold
MDA-MB-435 cells [4]
  IC50: 0.183 ± 0.013 µM
  fold lower antiproliferative potency than 3: 43 fold

## COc1ccc(N(C)c2ncnc3occ(C)c23)cc1 [Compound 3, N-(4-Methoxyphenyl)-N,5-dimethylfuro[2,3-d]pyrimidin-4-amine]
IGROVI [5]
  GI50: < 0.01 µM
[3]
  fold more potent than (±)-1·HCl, microtubule depolymerizing effects: 2.3 fold
HeLa [2]; HeLa and HeLa WT βIII cell lines
  fold better activity than (±)-1·HCl: 4 fold
HeLa cells
  accumulation of cells in G2/M: significant accumulation of cells in G2/M
NCI 60-cell line panel
  GI50: < 0.01 µM
SK-OV-3 [6]
  fold higher potency than (±)-1·HCl: 5 fold
MDA-MB-435 cells [4]
  IC50: 0.0043 ± 0.0003 µM
  fold more potent than (±)-1·HCl, antiproliferative activity (MDA-MB-435): about 4 fold
MDA-MB-435 xenografts
  antitumor effect (tumor growth): statistically significant antitumor effects; also recorded: statistically significant inhibition of tumor growth; also recorded: significantly inhibited tumor growth

## COc1ccc(N(C)c2nc(C)nc3c2CC(C)C3)cc1.Cl (racemic) [(±)-1·HCl, N-(4-methoxyphenyl)-N,2,6-trimethyl-6,7-dihydro-5H-cyclo-penta[d]-pyrimidin-4-aminium chloride]
SF-268
  GI50: 0.0152 µM
MOLT-4
  GI50: 0.0318 µM
MDA-MB-435
  GI50: < 0.01 µM
SF-539
  GI50: 0.0114 µM
SNB-19
  GI50: 0.0369 µM
HS 578T
  GI50: < 0.01 µM
CCRF-CEM
  GI50: 0.0163 µM
OVCAR-3
  GI50: < 0.01 µM
RXF 393
  GI50: < 0.01 µM
IGROVI [7]
  GI50: 0.011 µM
HL-60(TB)
  GI50: < 0.01 µM
SK-OV-3 [8]
  IC50: 0.0386 ± 0.0031 µM
A549/ATCC
  GI50: 0.0244 µM
DU-145
  GI50: 0.0214 µM
HCT-116
  GI50: 0.0151 µM
SNB-75
  GI50: < 0.01 µM
UO-31
  GI50: 0.0134 µM
[9]
  EC50: 0.056 µM
HOP-92
  GI50: 0.0554 µM
U251
  GI50: 0.0125 µM
SK-MEL-28
  GI50: < 0.01 µM
HCC-2998
  GI50: 0.024 µM
HT29
  GI50: 0.0118 µM
PC-3
  GI50: 0.0146 µM
OVCAR-4
  GI50: 0.0268 µM
MDA-MB-468
  GI50: < 0.01 µM
RPMI-8226
  GI50: 0.0157 µM
KM12
  GI50: < 0.01 µM
M14
  GI50: 0.0102 µM
HeLa [10]
  IC50: 0.0373 ± 0.0041 µM
SF-295
  GI50: < 0.01 µM
SK-MEL-5
  GI50: < 0.01 µM
SR
  GI50: < 0.01 µM
COLO 205
  GI50: 0.0183 µM
EKVX
  GI50: 0.0196 µM
SN12C
  GI50: 0.0318 µM
SK-OV-3 [11]
  GI50: 0.0275 µM
TK10
  GI50: 0.292 µM
MCF7
  GI50: < 0.01 µM
HeLa WTβIII [12]
  Rr (relative resistance): 0.6
MDA-MB-435 cells [13]
  IC50: 0.017 ± 0.0007 µM
NCI/ADR-RES
  GI50: < 0.01 µM
SK-OV-3 MDR1-M6/6
  Rr (relative resistance): 1.2
HOP-62
  GI50: 0.0194 µM
MDA-MB-231/ATCC
  GI50: 0.0246 µM
NCI-H23
  GI50: 0.0164 µM
LOX IMVI
  GI50: 0.0227 µM
NCI-H226
  GI50: 0.0315 µM
OVCAR-5
  GI50: 0.0385 µM
ACHN
  GI50: 0.0146 µM
NCI-H522
  GI50: < 0.01 µM
K-562
  GI50: < 0.01 µM
OVCAR-8
  GI50: 0.0328 µM
786–0
  GI50: 0.0348 µM
HCT-15
  GI50: < 0.01 µM
A498
  GI50: < 0.01 µM
NCI-H460
  GI50: 0.0234 µM
BT-549
  GI50: 0.0219 µM
NCI-H322M
  GI50: 0.059 µM

## CCCCN(c1ccc(OC)cc1)c1ncnc2occ(C)c12 [Compound 7, N-Butyl-N-(4-methoxyphenyl)-5-methylfuro[2,3-d]pyrimidin-4-amine]
Bovine brain tubulin
  fold more potent than (±)-1·HCl, tubulin assembly: about 2 fold
MDA-MB-435 cells [4]
  IC50: 0.1 ± 0.0065 µM

## CSc1ccc(N(C)c2ncnc3occ(C)c23)cc1 [Compound 9, N,5-Dimethyl-N-(4-(methylthio)phenyl)furo[2,3-d]pyrimidin-4-amine]
[3]
  fold lower microtubule depolymerizing potency than 3: 2 fold
  fold more potent than (±)-1·HCl, microtubule depolymerizing effects: equipotent
Bovine brain tubulin; relative to compound 3
  fold better than 3, tubulin assembly IC50: 3 fold
MDA-MB-435 cells [4]
  IC50: 0.0123 ± 0.0009 µM
  fold lower antiproliferative potency than 3: 3 fold
  fold more potent than (±)-1·HCl, antiproliferative activity (MDA-MB-435): 1.4–2.1 fold

## CCN(c1ccc(OC)cc1)c1ncnc2occ(C)c12 [Compound 4, N-Ethyl-N-(4-methoxyphenyl)-5-methylfuro[2,3-d]pyrimidin-4-amine]
[3]
  fold lower microtubule depolymerizing potency than 3: 2 fold
  fold more potent than (±)-1·HCl, microtubule depolymerizing effects: equipotent
Bovine brain tubulin
  fold more potent than (±)-1·HCl, tubulin assembly: about 2 fold
HeLa cells
  accumulation of cells in G2/M: significant accumulation of cells in G2/M
MDA-MB-435 cells [4]
  IC50: 0.0081 ± 0.0005 µM
  fold more potent than (±)-1·HCl, antiproliferative activity (MDA-MB-435): 1.4–2.1 fold

## COc1ccc(Nc2ncnc3occ(C)c23)cc1 [Compound 2, N-(4-Methoxyphenyl)-5-methylfuro[2,3-d]pyrimidin-4-amine]
[3]
  microtubule depolymerization activity: inactive; also recorded: essentially devoid of activity

## COc1ccc(N(c2ncnc3occ(C)c23)C(C)C)cc1 [Compound 5, N-Isopropyl-N-(4-methoxyphenyl)-5-methylfuro[2,3-d]pyrimidin-4-amine]
[3]
  microtubule depolymerization activity: ineffective
MDA-MB-435 cells [4]
  IC50: 0.504 ± 0.028 µM
MDA-MB-435 cells [4]; antiproliferative, relative to N-Et analogue 4
  fold less potent (IC50) than 4: 60 fold

## CCCN(c1ccc(OC)cc1)c1ncnc2occ(C)c12 [Compound 6, N-(4-Methoxyphenyl)-5-methyl-N-propylfuro[2,3-d]pyrimidin-4-amine]
Bovine brain tubulin
  fold more potent than (±)-1·HCl, tubulin assembly: about 2 fold
MDA-MB-435 cells [4]
  IC50: 0.0273 ± 0.0045 µM

## COc1ccc(/C=C\c2cc(OC)c(OC)c(OC)c2)cc1O [CA-4, combretastatin A-4]
HeLa cells
  accumulation of cells in G2/M: significant accumulation of cells in G2/M
